Source: ChEMBL document CHEMBL1139480, “Urotensin-II receptor ligands. From agonist to antagonist activity” (J Med Chem, 2005)
Active and inactive are the calls of the source. The calls are words filed in the database; no cut-off is given here.

Legend:
Rattus norvegicus [1] = organism: Rattus norvegicus; test: Maximum contractile response of thoracic aorta in albino Wistar rat after 30 min; assay type: functional; conditions: for EC50: 0.5 h
Urotensin-2 receptor [2] = molecular target: T1, Urotensin-2 receptor (Homo sapiens, UniProt Q9UKP6); test: Displacement of [125I]urotensin 2 from human UT receptor expressed in CHO-K1 cells; assay type: cell-based
T1 sequence (Q9UKP6 whole entry): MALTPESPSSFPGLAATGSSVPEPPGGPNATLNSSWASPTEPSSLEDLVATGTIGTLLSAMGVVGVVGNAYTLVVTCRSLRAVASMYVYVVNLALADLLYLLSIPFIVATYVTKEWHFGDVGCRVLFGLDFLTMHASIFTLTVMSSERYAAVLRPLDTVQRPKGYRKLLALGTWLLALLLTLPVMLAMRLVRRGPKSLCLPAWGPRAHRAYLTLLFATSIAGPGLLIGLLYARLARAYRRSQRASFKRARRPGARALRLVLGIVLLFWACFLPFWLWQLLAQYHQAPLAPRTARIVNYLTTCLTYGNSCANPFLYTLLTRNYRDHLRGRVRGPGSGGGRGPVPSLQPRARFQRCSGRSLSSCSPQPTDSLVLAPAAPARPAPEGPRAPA

Rattus norvegicus [3] = organism: Rattus norvegicus; test: Maximum contractile response of thoracic aorta in albino Wistar rat in the presence of human urotensin 2 after 30 min; assay type: functional; conditions: 0.5 h
In short: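 Thoracic aorta from male albino Wistar rats (275–350 g), decapitated under ether anesthesia, was cut into paired strips in oxygenated Krebs–Henseleit and recorded isotonically under 5 mN load. The control strip received cumulative hU-II. The test strip received the antagonist for 30 min, then cumulative hU-II. KCl 80 mM at the end gave the maximal contraction. pK_B = log(dose ratio − 1) − log[antagonist], slope assumed −1.0, averaged over individual values. Competition was checked by Schild plot.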

Urotensin-2 receptor [4] = molecular target: T2, Urotensin-2 receptor (Rattus norvegicus, UniProt P49684); test: Antagonist activity at rat UT receptor; assay type: functional; conditions: read-out: pA2 (converted)
T2 sequence (P49684 whole entry): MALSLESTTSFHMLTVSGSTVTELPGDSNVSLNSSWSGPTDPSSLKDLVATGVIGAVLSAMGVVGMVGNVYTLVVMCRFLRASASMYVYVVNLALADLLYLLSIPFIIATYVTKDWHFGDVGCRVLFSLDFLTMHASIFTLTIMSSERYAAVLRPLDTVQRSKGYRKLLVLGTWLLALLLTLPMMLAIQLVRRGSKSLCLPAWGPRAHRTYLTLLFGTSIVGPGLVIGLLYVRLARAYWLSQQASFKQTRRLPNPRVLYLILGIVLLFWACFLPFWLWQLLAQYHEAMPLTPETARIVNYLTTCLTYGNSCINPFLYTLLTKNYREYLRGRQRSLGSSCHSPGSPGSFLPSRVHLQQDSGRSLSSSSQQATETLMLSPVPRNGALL
In short: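 The control strip received cumulative hU-II. The test strip received the antagonist for 30 min, then cumulative hU-II. KCl 80 mM at the end gave the maximal contraction. pK_B = log(dose ratio − 1) − log[antagonist], slope assumed −1.0, averaged over individual values. Competition was checked by Schild plot.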

| Ki (Urotensin-2 receptor [2]) | SMILES | Emax (Rattus norvegicus [3]) | further results |
| --- | --- | --- | --- |
|  | CC(C)[C@H](NC(=O)[C@@H]1CSSC(C)(C)[C@@H](NC(=O)[C@@H](N)CC(=O)O)C(=O)N[C@@H](Cc2ccccc2)C(=O)N[C@@H](Cc2c[nH]c3ccccc23)C(=O)N[C@@H](CCCN)C(=O)N[C@@H](Cc2ccc(O)cc2)C(=O)N1)C(=O)O |  | Activity (Rattus norvegicus [1]; filed as partial agonist): Partial agonist |
|  | CC(C)[C@H](NC(=O)[C@@H]1CSSC[C@@H](NC(=O)[C@@H](N)CC(=O)O)C(=O)N[C@@H](Cc2ccccc2)C(=O)N[C@@H](Cc2c[nH]c3ccccc23)C(=O)N[C@@H](CCCN)C(=O)N[C@@H](Cc2ccc(O)cc2)C(=O)N1)C(=O)O |  | Activity (Rattus norvegicus [1]; filed as partial agonist): Partial agonist |
| 1.26 nM (antagonist) | CC(C)[C@H](NC(=O)[C@@H]1CSSC(C)(C)[C@H](NC(=O)[C@@H](N)CC(=O)O)C(=O)N[C@@H](Cc2ccccc2)C(=O)N[C@H](Cc2c[nH]c3ccccc23)C(=O)N[C@@H](CCCCN)C(=O)N[C@@H](Cc2ccc(O)cc2)C(=O)N1)C(=O)O [listing 1 of 2 here] |  | EC50 (Rattus norvegicus [1]): 63.1 nM |
|  | CC(C)[C@H](NC(=O)[C@@H]1CSSC[C@@H](NC(=O)[C@@H](N)CC(=O)O)C(=O)N[C@@H](Cc2ccccc2)C(=O)N[C@H](Cc2c[nH]c3ccccc23)C(=O)N[C@@H](CCCN)C(=O)N[C@@H](Cc2ccc(O)cc2)C(=O)N1)C(=O)O |  | Activity (Rattus norvegicus [1]): inactive |
| 15.8 nM (antagonist) | CC(C)[C@H](NC(=O)[C@@H]1CSSC(C)(C)[C@H](NC(=O)[C@@H](N)CC(=O)O)C(=O)N[C@@H](Cc2ccccc2)C(=O)N[C@@H](Cc2c[nH]c3ccccc23)C(=O)N[C@@H](CCCN)C(=O)N[C@@H](Cc2ccc(O)cc2)C(=O)N1)C(=O)O [listing 1 of 2 here] |  |  |
|  | CC(C)[C@H](NC(=O)[C@@H]1CSSC[C@H](NC(=O)[C@@H](N)CC(=O)O)C(=O)N[C@@H](Cc2ccccc2)C(=O)N[C@@H](Cc2c[nH]c3ccccc23)C(=O)N[C@@H](CCCCN)C(=O)N[C@@H](Cc2ccc(O)cc2)C(=O)N1)C(=O)O [listing 1 of 2 here] |  | EC50 (Rattus norvegicus [1]): 2.51 nM |
|  | CC(C)[C@H](NC(=O)[C@@H]1CSSC(C)(C)[C@H](NC(=O)[C@@H](N)CC(=O)O)C(=O)N[C@@H](Cc2ccccc2)C(=O)N[C@@H](Cc2c[nH]c3ccccc23)C(=O)N[C@@H](CCCN)C(=O)N[C@@H](Cc2ccc(O)cc2)C(=O)N1)C(=O)O [listing 2 of 2 here] | 22% |  |
| 398 nM (antagonist) | CC(C)[C@H](NC(=O)[C@@H]1CSSC(C)(C)[C@H](NC(=O)[C@@H](N)CC(=O)O)C(=O)N[C@@H](Cc2ccccc2)C(=O)N[C@H](Cc2c[nH]c3ccccc23)C(=O)N[C@H](CCCN)C(=O)N[C@@H](Cc2ccc(O)cc2)C(=O)N1)C(=O)O [listing 1 of 2 here] |  |  |
|  | CC(C)[C@H](NC(=O)[C@@H]1CSSC[C@H](NC(=O)[C@@H](N)CC(=O)O)C(=O)N[C@@H](Cc2ccccc2)C(=O)N[C@@H](Cc2c[nH]c3ccccc23)C(=O)N[C@@H](CCCCN)C(=O)N[C@@H](Cc2ccc(O)cc2)C(=O)N1)C(=O)O [listing 2 of 2 here] | 100% |  |
| 2000 nM (antagonist) | CC(C)[C@H](NC(=O)[C@@H]1CSSC(C)(C)[C@H](NC(=O)[C@@H](N)CC(=O)O)C(=O)N[C@@H](Cc2ccccc2)C(=O)N[C@H](Cc2c[nH]c3ccccc23)C(=O)N[C@@H](CCCN)C(=O)N[C@@H](Cc2ccc(O)cc2)C(=O)N1)C(=O)O |  | Activity (Rattus norvegicus [1]): inactive |
|  | CC(C)[C@H](NC(=O)[C@@H]1CSSC(C)(C)[C@H](NC(=O)[C@@H](N)CC(=O)O)C(=O)N[C@@H](Cc2ccccc2)C(=O)N[C@@H](Cc2c[nH]c3ccccc23)C(=O)N[C@@H](CCCCN)C(=O)N[C@@H](Cc2ccc(O)cc2)C(=O)N1)C(=O)O [listing 1 of 2 here] | 97% |  |
| 1.26 nM (antagonist) | CC(C)[C@H](NC(=O)[C@@H]1CSSC[C@H](NC(=O)[C@@H](N)CC(=O)O)C(=O)N[C@@H](Cc2ccccc2)C(=O)N[C@H](Cc2c[nH]c3ccccc23)C(=O)N[C@@H](CCCCN)C(=O)N[C@@H](Cc2ccc(O)cc2)C(=O)N1)C(=O)O [listing 1 of 2 here] |  | EC50 (Rattus norvegicus [1]): 63.1 nM |
|  | CC(C)[C@H](NC(=O)[C@@H]1CSSC(C)(C)[C@H](NC(=O)[C@@H](N)CC(=O)O)C(=O)N[C@@H](Cc2ccccc2)C(=O)N[C@H](Cc2c[nH]c3ccccc23)C(=O)N[C@@H](CCCCN)C(=O)N[C@@H](Cc2ccc(O)cc2)C(=O)N1)C(=O)O [listing 2 of 2 here] | 33% |  |
|  | CC(C)[C@H](NC(=O)[C@@H]1CSSC(C)(C)[C@@H](NC(=O)[C@@H](N)CC(=O)O)C(=O)N[C@@H](Cc2ccccc2)C(=O)N[C@H](Cc2c[nH]c3ccccc23)C(=O)N[C@H](CCCN)C(=O)N[C@@H](Cc2ccc(O)cc2)C(=O)N1)C(=O)O |  | Activity (Rattus norvegicus [1]; filed as partial agonist): Partial agonist |
|  | CC(C)[C@H](NC(=O)[C@@H]1CSSC[C@H](NC(=O)[C@@H](N)CC(=O)O)C(=O)N[C@@H](Cc2ccccc2)C(=O)N[C@H](Cc2c[nH]c3ccccc23)C(=O)N[C@@H](CCCCN)C(=O)N[C@@H](Cc2ccc(O)cc2)C(=O)N1)C(=O)O [listing 2 of 2 here] | 42% |  |
|  | CC(C)[C@H](NC(=O)[C@@H]1CSSC(C)(C)[C@@H](NC(=O)[C@@H](N)CC(=O)O)C(=O)N[C@@H](Cc2ccccc2)C(=O)N[C@H](Cc2c[nH]c3ccccc23)C(=O)N[C@@H](CCCN)C(=O)N[C@@H](Cc2ccc(O)cc2)C(=O)N1)C(=O)O |  | Activity (Rattus norvegicus [1]): inactive |
|  | CC(C)[C@H](NC(=O)[C@@H]1CSSC[C@H](NC(=O)[C@H](CC(=O)O)NC(=O)[C@@H]2CCCN2C(=O)[C@@H](NC(=O)[C@@H](N)CCC(=O)O)[C@@H](C)O)C(=O)N[C@@H](Cc2ccccc2)C(=O)N[C@@H](Cc2c[nH]c3ccccc23)C(=O)N[C@@H](CCCCN)C(=O)N[C@@H](Cc2ccc(O)cc2)C(=O)N1)C(=O)O [HUMAN UROTENSIN II] | 100% | EC50 (Rattus norvegicus [1]): 5.01 nM |
|  | CC(C)[C@H](NC(=O)[C@@H]1CSSC[C@H](NC(=O)[C@@H](N)CC(=O)O)C(=O)N[C@@H](Cc2ccccc2)C(=O)N[C@@H](Cc2c[nH]c3ccccc23)C(=O)N[C@@H](CCCN)C(=O)N[C@@H](Cc2ccc(O)cc2)C(=O)N1)C(=O)O [listing 1 of 2 here] | 36% |  |
|  | CC(C)[C@H](NC(=O)[C@@H]1CSSC(C)(C)[C@H](NC(=O)[C@@H](N)CC(=O)O)C(=O)N[C@@H](Cc2ccccc2)C(=O)N[C@H](Cc2c[nH]c3ccccc23)C(=O)N[C@H](CCCN)C(=O)N[C@@H](Cc2ccc(O)cc2)C(=O)N1)C(=O)O [listing 2 of 2 here] | 25% |  |
| 10 nM (antagonist) | CC(C)[C@H](NC(=O)[C@@H]1CSSC[C@H](NC(=O)[C@@H](N)CC(=O)O)C(=O)N[C@@H](Cc2ccccc2)C(=O)N[C@@H](Cc2c[nH]c3ccccc23)C(=O)N[C@@H](CCCN)C(=O)N[C@@H](Cc2ccc(O)cc2)C(=O)N1)C(=O)O [listing 2 of 2 here] |  | Kb (Urotensin-2 receptor [4]): 50.1 nM (antagonist) |
| 12.6 nM (antagonist) | CC(C)[C@H](NC(=O)[C@@H]1CSSC[C@H](NC(=O)[C@@H](N)CC(=O)O)C(=O)N[C@@H](Cc2ccccc2)C(=O)N[C@H](Cc2c[nH]c3ccccc23)C(=O)N[C@@H](CCCN)C(=O)N[C@@H](Cc2ccc(O)cc2)C(=O)N1)C(=O)O |  | Kb (Urotensin-2 receptor [4]): 10 nM (antagonist) |
|  | CC(C)[C@H](NC(=O)[C@@H]1CSSC(C)(C)[C@H](NC(=O)[C@@H](N)CC(=O)O)C(=O)N[C@@H](Cc2ccccc2)C(=O)N[C@@H](Cc2c[nH]c3ccccc23)C(=O)N[C@@H](CCCCN)C(=O)N[C@@H](Cc2ccc(O)cc2)C(=O)N1)C(=O)O [listing 2 of 2 here] |  | EC50 (Rattus norvegicus [1]): 0.251 nM |
